High-throughput results from PubChem BioAssay.
M1 ag – activates the M1 muscarinic receptor; B-score at 10 µM; AID 626; CHO-M1 cells, Fluo-4 calcium fluorescence, agonist mode; active compounds read high; 64,000 compounds, 3% hits;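 active = fluorescence rise, raw or as B-score row- and column-corrected plate score, outside the 99.7% band of its plate's samples, either direction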
SF1 activator – SF-1 (human) activation | CHO-K1 Gal4-SF-1 LBD luciferase reporter; % increase over DMSO SF-1-specific signal | activation, % at 10 µM | 65,000 compounds, 1.9% hits;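 active = activation above the mean activation of all tested compounds plus 3 SD, cut at about 50% in these data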
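System: CHO-K1 cells with Gal4–hSF-1 LBD chimera plus Gal4-driven luciferase; quantity: 4,000 CHO-K1 cells per well; compound: one dose, 10 µM compound, 1% DMSO; times: 20 h compound treatment, 37 °C; measured by: SteadyLite luciferase luminescence; read-out: percent activation versus DMSO; benchmarks: DMSO and mock-transfected background; replicates: one test per compound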
D1 allo mod – allosteric modulators of human D1 dopamine receptor | P21728 | B-score at 10 µM | HEK293 D1, CRE-luciferase, dopamine EC30 potentiation; actives deviate in either direction | AID 641 | 58,000 compounds, 5.9% hits;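 active = luminescence count or its row- and column-corrected plate score outside the 99.7% band of the plate's sample wells, on either side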
M1 antagonist – antagonists of rat M1 muscarinic receptor; CHO-M1 cells, Fluo-4 calcium, ACh EC80 antagonist mode; active compounds read low; B-score at 10 µM; 64,000 compounds, 3.4% hits;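 active = calcium fluorescence response, raw or row-and-column corrected B-score, differing from the plate sample mean either way at a set confidence level, mostly lower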
Target sequence (P08482 whole entry, looked up): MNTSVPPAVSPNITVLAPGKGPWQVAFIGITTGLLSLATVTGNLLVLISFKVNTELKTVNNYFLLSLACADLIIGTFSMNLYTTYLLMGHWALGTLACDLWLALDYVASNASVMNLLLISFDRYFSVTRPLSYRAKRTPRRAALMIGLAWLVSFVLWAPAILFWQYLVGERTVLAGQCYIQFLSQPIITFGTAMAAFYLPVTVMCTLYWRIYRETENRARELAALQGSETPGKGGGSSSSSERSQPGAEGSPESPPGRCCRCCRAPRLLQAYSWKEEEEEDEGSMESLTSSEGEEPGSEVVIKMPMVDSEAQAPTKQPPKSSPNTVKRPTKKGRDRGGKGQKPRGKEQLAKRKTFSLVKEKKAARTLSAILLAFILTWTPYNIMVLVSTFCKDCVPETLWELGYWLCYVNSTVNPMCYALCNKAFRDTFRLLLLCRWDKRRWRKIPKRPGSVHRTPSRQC
Htt clearance – mutant huntingtin protein clearance | HeLa Exon1htt(103Q)mCFP, aggregate imaging; zero = plate's median compound well | inhibition, % at 1.5 µM | 47,000 compounds, 0.42% hits;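 active = inhibition of aggregate fluorescence above about 70%, also judged a hit by eye on the cell image, limit read from the data, passing the limit was not always enough; inconclusive = no rule stated for this call; inactive = not judged a hit on image review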;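 note: cells exposed to compound for three days before fixation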
RORa activator – RORA (human) activation; CHO-K1 Gal4-RORA LBD luciferase reporter, luminescence; percent increase over mock-subtracted basal signal; activation, % at 10 µM; AID 560; P35398; 65,000 compounds, 1.5% hits;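 active = activation above the mean of all tested compounds plus 3 SD, cut at about 49% in these data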;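 note: 0% = DMSO-treated RORA cells and 100% = added signal equal to DMSO minus mock-transfected cells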
M1 ag confirm – rat M1 muscarinic agonism, confirmation; shares compounds with M1 ag; CHO-M1 cells, Fluo-4 calcium fluorescence, agonist mode; actives lie on both sides; 1,700 compounds, 19% hits; fluorescence change (max-min) at 10 µM;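 active = fluorescence change differs from the solvent-only DMSO control mean at a set confidence level in both duplicate runs; inconclusive = differs from solvent-only control mean in just one of two runs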;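 note: an EC20 dose of acetylcholine follows compound addition during the same imaging run; raw fluorescence intensity difference in instrument units with no normalization to controls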
M4 agonist ctr – rat M4 muscarinic agonism, M1 counter-screen | shares compounds with M1 ag | CHO M4/Gqi5 cells, Fluo-4 calcium fluorescence, agonist mode; actives lie on both sides | fluorescence change (max-min) at 10 µM | 1,700 compounds, 9% hits;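 active = fluorescence change differing from the plate's solvent-only control wells at 99.7% confidence in both duplicates, whether higher or lower; inconclusive = differs from solvent controls in only one of two duplicates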
The depositor's hits bear a star; ? = inconclusive; . = no result shown. Only some compounds are listed: those with a hit (about 11% of all), similar ones and a draw of the others.

SMILES	M1 ag	SF1 activator	D1 allo mod	M1 antagonist	Htt clearance	RORa activator	M1 ag confirm	M4 agonist ctr
O=C(Nc1ccncc1)Nc1ccccn1	0.0218	5.6	.	-0.342	.	-1.9	.	.
O=C(O)c1cc(O)c2c(c1)C(=O)c1cccc(O)c1C2=O	67.5*	-4.1	1.5	-0.0907	.	-27.7	189*	?
CCCCCCc1c(O)c2ccccc2[nH]c1=O	12.7*	8.3	0.111	-0.655	.	-1.5	-10.2	-40.5
CCCc1nnc(SCC(=O)N2CCCCC2)n1CCCOC	.	.	.	.	25.8	.	.	.
COCc1cc(C)nc2sc(C(=O)OC)c(N)c12	4.38*	-3.0	3.01	0.0311	-49.1	-10.1	-5.94	-40
CCOC(=O)Cc1c(C)nc2cc(-c3ccc(Cl)cc3)[nH]n2c1=O	.	15.8	.	.	24.9	35.1	.	.
Cc1onc(-c2ccccc2Cl)c1C(=O)N1CCN(c2ccccc2)CC1	-0.25	-6.1	-2.4*	-0.000196	.	-9.5	.	.
Cc1nnc(NC(=O)C2CCCN(S(=O)(=O)Cc3ccccc3)C2)s1 (stereo unspecified)	0.586	-12.1	-0.317	0.241	.	2.2	.	.
CCOn1c(=O)c(-c2ccc(OC)cc2)[n+]([O-])c2ccccc21	5.19*	11.3	0.403	-0.891	-36.3	10.5	?	-92
O=c1c2ccccc2c(/C=N/n2cnnc2)c(O)n1-c1ccccc1	9*	-4.2	-0.362	-0.0215	33.0	-0.4	149*	123*
CC1Cc2ccccc2N1C(=O)CN1C(=O)NC(C)(c2ccc3c(c2)OCCO3)C1=O (stereo unspecified)	5.62*	-10.4	0.391	1.43	-14.1	-6.3	13.7	-16.6
Cc1cc(NS(=O)(=O)c2ccc(Nc3nc(-c4sc(NC(=O)c5ccccc5)nc4C)cs3)cc2)no1	.	.	.	.	-6.4	.	.	.
O=C(Cn1c(-c2ccccc2)noc1=O)NCc1ccccc1	0.192	-12.6	-0.00608	-0.0773	.	-25.0	.	.
COc1cc(CSc2nnnn2-c2ccc(C)cc2)cc(OC)c1OC	5.8*	-62.0	-0.33	-2.5*	.	-72.1	3.54	?
CN(C(=O)COC(=O)COc1ccccc1F)C1CCS(=O)(=O)C1 (stereo unspecified)	0.543	10.6	0.352	0.343	.	-22.3	.	.
CC(C)c1nnc(NC(=O)c2ccc(S(=O)(=O)N3CCOCC3)cc2)s1	-3.13*	7.0	-0.023	-0.229	.	-24.0	?	?
C#CC1(O)CC(C)N(C)C(C)C1 (stereo unspecified)	2.4*	-29.0	-1.49	0.278	.	-16.8	-10.6	-24.4
CCNC(=O)CN(Cc1ccccc1)S(=O)(=O)c1ccccc1	1.67	-4.4	-0.272	-0.698	.	-16.6	.	.
CCN1CCc2c(C#N)c(N3CCOCC3)nc(NCCO)c2C1	0.47	9.0	.	0.438	-33.4	-14.9	.	.
Clc1ccc(Oc2nc(Oc3ccc(Cl)cc3)nc(N3CCOCC3)n2)cc1	.	-14.0	.	.	-1.3	-4.7	.	.
CCOc1ccc(C2=[N+]([O-])C(C)(C)N(O)C2(C)C)cc1	3.63*	5.2	-0.204	2.67*	.	-29.8	-20.1	?
COc1ccccc1C(=O)NCCCn1cc(Br)c(C)n1	-0.026	-10.3	0.334	-0.651	.	-20.6	.	.
CCN(CC)C(=O)CSc1nnc(-c2cccnc2)n1CCc1ccccc1	8.29*	-14.2	-0.647	-0.0487	.	-15.9	-23.6	-50.6
O=C1c2ccccc2C(=O)N1CCCOc1ccccc1	-0.0137	44.1	.	-0.0984	-17.8	36.4	.	.
CC(C)Oc1cccc(-c2cc(C(=O)N3CCN(S(C)(=O)=O)CC3)c3ccccc3n2)c1	3.65*	32.1	0.691	0.0902	7.3	14.4	?	-49.9
SMILES	M1 ag	SF1 activator	D1 allo mod	M1 antagonist	Htt clearance	RORa activator	M1 ag confirm	M4 agonist ctr
COc1cc(C2C(C(=O)c3ccco3)=C(O)C(=O)N2CCc2ccccc2)ccc1O (stereo unspecified)	88.9*	2.6	.	-1.36	.	-17.6	-9.39	-29.9
CCn1c(C)nc2cc(S(=O)(=O)C(F)(F)C(F)C(F)(F)F)ccc21 (stereo unspecified)	4.75*	-33.9	-0.796	-1.93	.	4.8	-7.43	?
CC1(C)CC(=O)c2cc(OCC(=O)NCCCN3CCN(c4ccc(F)cc4)CC3)ccc2O1	13.2*	4.5	-4.22*	-0.875	.	6.5	10.6	-55
O=C(NC1CCS(=O)(=O)C1)C12CC3CC(CC(C3)C1)C2 (stereo unspecified)	0.401	4.0	.	-1.08	59.0	13.2	.	.
CC1CCCN(C(=O)CSCC(=O)N=c2sc3ccccc3n2C)C1 (stereo unspecified)	0.752	-5.3	0.453	0.562	43.5	-8.2	.	.
CN(C)S(=O)(=O)c1ccc(C(=O)Nc2ccccn2)cc1	.	12.6	-0.0512	.	4.7	-9.3	.	.
Cc1nn(Cc2ccc(Cl)cc2)c(C)c1NC(=O)c1cc(-c2ccc3c(c2)OCO3)on1	-0.187	-8.6	-0.675	0.00934	-5.3	-12.6	.	.
CCN=C1SC(CC(=O)Nc2ccc(C(F)(F)F)cc2)C(=O)N1CC (stereo unspecified)	12.4*	9.6	.	-2.95*	-23.9	-9.1	?	-47.9
CCOC(=O)c1sc2nc(N3CCOCC3)c3c(c2c1N)CCC3	2.02*	-0.1	0.945	-0.398	-32.5	-4.5	?	-43.9
CC1CC(C)CN(C(=O)CSCC(=O)Nc2nc(-c3cccs3)cs2)C1 (stereo unspecified)	-0.591	16.7	.	-0.0961	.	12.7	.	.
O=S(=O)(NCC(c1cccnc1)N1CCN(c2ccccc2)CC1)c1cc(F)ccc1F (stereo unspecified)	-0.104	3.7	-0.538	-0.612	.	-10.0	.	.
CCOC(=O)N1CCC2(CC1)C(C#N)=C(N)Oc1c2c(C)nn1-c1cccc(Cl)c1	-1.49	3.4	0.968	-1.02	?	-18.0	.	.
Cc1[nH]c2ccc(-c3nnc(SCC(=O)N4CCCc5ccccc54)o3)cc2c1C	44.7*	6.3	0.0345	-1.13	-83.1	10.8	?	-40.8
Cc1cc(C)c(N2CCN(S(=O)(=O)N3CCCCCC3)CC2)c(C)c1	-0.239	-12.1	0.261	0.344	-20.4	-7.1	.	.
O=C(CCCc1c[nH]c2ccccc12)N1CCN(S(=O)(=O)c2cccs2)CC1	-0.463	-0.6	0.602	-0.267	.	29.5	.	.
O=C(Nc1nc(-c2ccccc2)cs1)C1CCCN(S(=O)(=O)c2ccccc2)C1 (stereo unspecified)	4.48*	0.7	0.465	-0.914	-21.6	5.5	?	-34.2
Cc1ccc(S(=O)(=O)N2CCOCC2)cc1C(=O)Nc1ccc(-c2cn3ccsc3n2)cc1	3.29*	20.9	-3.57	-0.00625	.	14.2	-8.11	?
